Results reported in ChEMBL document CHEMBL1125248, “Synthesis and anticancer activity of various 3'-deoxy pyrimidine nucleoside analogues and crystal structure of 1-(3-deoxy-beta-D-threo-pentofuranosyl)cytosine” (1991).

Key:
Format in all cases: functional
CCRF-CEM = test: Inhibit the replication of CCRF-CEM cell line in vitro.; details: Homo sapiens, read-out: ED50 (the source's name)
How it was run: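 Human CCRF-CEM lymphoblastic leukemia cells held in suspension in RPMI medium with 10% horse serum, 37 °C, humidified 5% CO2. Test agent at various concentrations added to exponential-phase cultures (2 × 10⁴ cells/mL). Cell numbers compared with untreated cultures at 24, 48 and 72 h. 50% replication-inhibiting concentration read from dose-response curves, at least two independent experiments.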

CCRF S-180 = test: Effective dose to inhibit the replication of S180 cell line in vitro.; details: Mus musculus, read-out: ED50 (the source's name)
How it was run: (§1)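 Murine L1210, P388 and S-180 cells grown as suspension cultures in Fischer's medium with 10% horse serum at 37 °C under 5% CO2. Various concentrations added to exponentially growing cells at 2 × 10⁴ cells/mL. Cells counted against drug-free controls after 24, 48 and 72 h. ED50 (50% inhibition of replication) estimated from dose-response curves of at least two independent experiments.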

P388 = test: Effective dose to inhibit the replication of P388 cell line in vitro.; details: Mus musculus, read-out: ED50 (the source's name); how it was run: as §1
L1210 = test: Effective dose to inhibit the replication of L1210 cell line in vitro.; details: Mus musculus, read-out: ED50 (the source's name); how it was run: as §1

| Compound | EC50 (CCRF-CEM) | EC50 (CCRF S-180) | EC50 (P388) | EC50 (L1210) |
| --- | --- | --- | --- | --- |
| O=c1[nH]c(=O)n([C@@H]2O[C@H](CO)C[C@@H]2O)cc1Cl | > 100 µM | > 100 µM | > 100 µM | > 100 µM |
| Nc1nc(=O)n([C@@H]2O[C@H](CO)C[C@H]2O)cc1Br | > 100 µM | > 100 µM | > 100 µM | > 100 µM |
| Nc1ccn([C@@H]2O[C@H](CO)[C@@H](O)[C@@H]2O)c(=O)n1 [CYTARABINE] | 0.005 µM | 0.2 µM | 0.02 µM | 0.05 µM |
| O=c1ccn([C@@H]2O[C@H](CO)C[C@H]2O)c(=O)[nH]1 | > 100 µM | > 100 µM | 25 µM | 50 µM |
| O=c1[nH]c(=O)n([C@@H]2O[C@H](CO)C[C@H]2O)cc1Br | > 100 µM | > 100 µM | > 100 µM | > 100 µM |
| O=c1[nH]c(=O)n([C@@H]2O[C@H](CO)C[C@@H]2O)cc1I | > 100 µM | > 100 µM | > 100 µM | > 100 µM |
| O=c1[nH]c(=O)n([C@@H]2O[C@H](CO)C[C@@H]2O)cc1Br | > 100 µM | > 100 µM | > 100 µM | > 100 µM |
| Nc1nc(=O)n([C@@H]2O[C@H](CO)C[C@H]2O)cc1I | > 100 µM | > 100 µM | > 100 µM | > 100 µM |
| O=c1ccn([C@@H]2O[C@H](CO)C[C@@H]2O)c(=O)[nH]1 | > 100 µM | > 100 µM | > 100 µM | > 100 µM |
| CC(=O)Nc1ccn([C@@H]2O[C@H](CO)C[C@@H]2OC(C)=O)c(=O)n1 | > 100 µM | > 100 µM | > 100 µM | > 100 µM |

More lines, now with the values ahead:

| EC50 (CCRF-CEM) | EC50 (CCRF S-180) | EC50 (P388) | EC50 (L1210) | Compound |
| --- | --- | --- | --- | --- |
| 23 µM | > 100 µM | > 100 µM | > 100 µM | CC(=O)Nc1ccn([C@@H]2O[C@H](COC(C)=O)C[C@@H]2OC(C)=O)c(=O)n1 |
| 2 µM | 34 µM | 5 µM | 10 µM | Nc1ccn([C@@H]2O[C@H](CO)C[C@@H]2O)c(=O)n1 |
| 1 µM | 30 µM | 10 µM | 20 µM | CC(=O)OC[C@@H]1C[C@H](OC(C)=O)[C@H](n2ccc(N)nc2=O)O1 |
| 3 µM | 20 µM | 2 µM | 5 µM | CC(=O)O[C@H]1C[C@@H](CO)O[C@H]1n1ccc(N)nc1=O |
| 25 µM | 15 µM | 2.5 µM | 5 µM | Nc1ccn([C@@H]2O[C@H](CO)C[C@H]2O)c(=O)n1 |
| 0.4 µM | 13 µM | 3 µM | 3 µM | CC(=O)OC[C@@H]1C[C@H](O)[C@H](n2ccc(N)nc2=O)O1 |
